According to paper PMC12818350 (Nature Biotechnology, 2025):
Non-standard residues stand in square brackets, D forms with d. No end group written: not given here.

What was measured:
S. aureus SH1000 [1] = test: Mutant isolation by direct plating; assay type: cell-based, Staphylococcus aureus; conditions: 8× MIC, ~1 × 10^7 cells per ml, LB, 30 °C, overnight
S. aureus ClpX = S. aureus ClpX (Staphylococcus aureus, UniProt Q2FXQ7); test: Isothermal titration calorimetry; assay type: binding; conditions: 25 °C, ~30 μM His-ClpX, ~300 μM ligand
HeLa cells = test: Human cell toxicity assay; assay type: cell-based; conditions: MTT, 48 h, 32 and 3.2 µg ml−1, duplicate wells; three biologically independent replicates
Procedure, shortened: (§1)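 Cells grown in DMEM with 10% FBS, penicillin–streptomycin, glutamine and nonessential amino acids, and seeded in exponential phase at 5,000 per well, 37 °C, 5% CO2. Compound added from a DMSO stock in phenol red-free DMEM (final DMSO 0.5% or 0.05%). Vehicle sets 100% viability; camptothecin 40 µg ml−1 sets 0%. MTT added for 4 h, solubilized overnight, A570 read, normalized to percentage survival.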

S. aureus SH1000 [2] = test: MIC assay; assay type: cell-based, Staphylococcus aureus
HEK239 cells = test: Human cell toxicity assay; assay type: cell-based; conditions: MTT, 48 h, 32 and 3.2 µg ml−1, duplicate wells; three biologically independent replicates
Procedure, shortened: as §1

Sequence of S. aureus ClpX (Q2FXQ7 whole entry): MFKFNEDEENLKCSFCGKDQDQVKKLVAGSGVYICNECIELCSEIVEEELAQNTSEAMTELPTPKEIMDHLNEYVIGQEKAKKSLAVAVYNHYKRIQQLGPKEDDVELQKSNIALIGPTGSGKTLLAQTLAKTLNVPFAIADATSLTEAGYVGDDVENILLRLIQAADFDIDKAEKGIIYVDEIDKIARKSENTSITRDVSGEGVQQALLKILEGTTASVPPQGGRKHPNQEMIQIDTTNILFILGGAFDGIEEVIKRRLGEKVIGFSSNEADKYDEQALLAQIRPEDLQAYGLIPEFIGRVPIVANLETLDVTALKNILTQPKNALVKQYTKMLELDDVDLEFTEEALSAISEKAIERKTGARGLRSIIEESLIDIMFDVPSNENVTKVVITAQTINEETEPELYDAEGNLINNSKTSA

[dT]PFYL (also: lariat or depsi (positions not given here)) [synBNP 27, trigintamicin]
resistant mutants by direct plating (S. aureus SH1000 [1]): generated resistant mutants | binding to ClpX by ITC (in words) (S. aureus ClpX): bound ClpX | human cell toxicity (in words) (HeLa cells): human cell cytotoxicity | antibiotic activity after shifting the assay conditions to 37 °C (in words) (S. aureus SH1000 [2]; S. aureus, 37 °C instead of 30 °C): abolished | antibiotic activity against S. aureus (in words) (S. aureus SH1000 [2]; resolved trigintamicin isomers after resynthesis, 30 °C): showing antibiotic activity | human cell toxicity (in words) (HEK239 cells): human cell cytotoxicity
